# Only some compounds are listed: those with a hit (about 2.6% of all), similar ones and a draw of the others.
# OX1R antag-1: OX1R (human) antagonism | O43613 | OX1R-expressing cells, FRET antagonist read-out | inhibition, % at 6.6 µM | actives 1.8% (n = 330,000) | AID 485270; in the data active = inhibition mostly above about 38%, no sharp cut-off; inactive = mostly below about 40%;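 note: 0% = agonist challenge alone and 100% = reference antagonist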
# CHO parental Ca: signal in parental CHO cells, OX1R antagonist counter-screen; parental CHO-K1, ATP-induced calcium, Fluo-8 fluorescence; inhibition, % at 5.6 µM; actives 0.63% (n = 330,000); AID 463079;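 active = inhibition above that plate's mean sample inhibition plus 3 SD, cut at about 26% in these data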;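 note: 0% = ATP-challenged DMSO wells and 100% = DMSO wells without ATP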
#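 Assay system: parental CHO cells; Read-out basis: percent inhibition of ATP-evoked calcium rise, normalized to controls; Benchmarks: ATP and no-ATP DMSO wells; Compound dosing: single nominal dose of 5.6 µM per compound; Signal: Fluo-8 calcium dye fluorescence; Also added: ATP as calcium-mobilizing challenge; Repeats: singlicate.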
# OXTR ag: agonists of human oxytocin receptor; P30559; actives 0.32% (n = 320,000); CHO-OTR cells, Fluo-8 calcium fluorescence; normalized: DMSO 0%, oxytocin 100%; activation, % at 3 µM;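 active = activation above the mean of all tested compounds plus 3 SD, cutoff set per screening run, cut at about 20% in these data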;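 note: peak over basal fluorescence ratio from a 100 s FLIPR kinetic read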
# OX1R antag-2: human HCRTR1 antagonism | O43613 | CHO/OX1R cells, Fluo-8 calcium fluorescence, orexin A | inhibition, % at 5 µM | actives 0.43% (n = 330,000);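 active = inhibition above its plate's threshold, mean inhibition of all tested compounds on the plate plus 3 SD, cut at about 37% in these data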;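 note: 0% = orexin A challenge wells and 100% = SB-334867-A antagonist wells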
# OXTR potentiator: potentiates the human oxytocin receptor response | P30559 | CHO-OTR cells, Fluo-8 calcium fluorescence, potentiator mode; 0% = oxytocin EC15, 100% = EC100 | activation, % at 3 µM | actives 0.061% (n = 320,000) | AID 2445;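 active = activation above that plate's cutoff, the mean activation of tested compounds plus 3 SD, cut at about 6.6% in these data, passing the limit was not always enough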;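 note: 100% uses oxytocin at 75 nM as the full agonist control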
#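 System: human OTR in CHO cells; Also added: sub-maximal oxytocin, roughly EC15; Timing: compound 6 min at room temperature before oxytocin, 100 s read; Technique: Fluo-8 intracellular calcium fluorescence, ex 470-495, em 515-575 nm; Controls: oxytocin EC15 low and EC100 high; Replication: singlicate.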
# V1aR counter: V1a receptor agonism, counter-screen for OXTR agonists; activation, % at 3 µM; P37288; CHO-V1R cells, Fluo-8 calcium fluorescence, agonist mode; 0% DMSO, 100% 3 nM vasopressin; actives 0.25% (n = 320,000); AID 2797;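 active = activation above the mean activation of all tested compounds plus 3 SD, per screening run, cut at about 20% in these data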;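 note: signal is peak over basal fluorescence ratio across a 100 second FLIPR read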
# Target sequence (P37288 whole entry, looked up): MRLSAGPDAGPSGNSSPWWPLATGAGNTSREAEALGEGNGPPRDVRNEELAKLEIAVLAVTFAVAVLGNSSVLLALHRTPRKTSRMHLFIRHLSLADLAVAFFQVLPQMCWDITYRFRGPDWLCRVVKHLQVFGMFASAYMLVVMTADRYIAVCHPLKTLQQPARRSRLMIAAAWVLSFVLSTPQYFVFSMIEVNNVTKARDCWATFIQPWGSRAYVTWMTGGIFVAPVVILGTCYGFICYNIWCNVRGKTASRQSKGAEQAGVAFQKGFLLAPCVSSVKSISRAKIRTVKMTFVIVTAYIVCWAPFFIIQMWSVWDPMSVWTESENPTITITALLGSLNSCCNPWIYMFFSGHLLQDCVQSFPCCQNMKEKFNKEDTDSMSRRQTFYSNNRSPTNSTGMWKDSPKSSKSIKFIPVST
# OX1R Ca confirm: OX1R (human) antagonism, confirmed; AID 492963; shares compounds with OX1R antag-2; CHO/OX1R cells, orexin A calcium Fluo-8 fluorescence; actives 38% (n = 1,100); inhibition, % at 5 µM; in the data active = inhibition above about 29%;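 note: 0% = agonist challenge alone and 100% = reference antagonist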
# CHO Ca triplic: counter-screen for OX1R antagonists: effect in parental CHO cells; shares compounds with OX1R antag-2; parental CHO-K1, ATP-induced calcium, Fluo-8 fluorescence; inhibition, % at 5.6 µM; actives 9.3% (n = 1,100); AID 492965;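 active = inhibition above a per-plate limit, the mean inhibition of that plate's test compounds plus 3 SD, cut at about 25% in these data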;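 note: 0% = ATP challenge with DMSO and 100% = DMSO without ATP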
# OX1R HTRF confirm: OX1R (human) antagonism, HTRF confirmed; shares compounds with OX1R antag-1; OX1R-expressing cells, HTRF antagonist assay; inhibition, % at 6.6 µM; actives 49% (n = 1,800); in the data active = inhibition above about 55%;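 note: CHO cells expressing OX1R stimulated with orexin A at about EC80; 0% = agonist challenge alone and 100% = reference antagonist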
# CHO-K1 HTRF cnt: counter-screen: parental CHO-K1 HTRF response. shares compounds with OX1R antag-1. parental CHO-K1 cells, HTRF counterscreen. inhibition, % at 6.6 µM. actives 48% (n = 1,800); in the data active = inhibition above about 17%;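 note: 0% = agonist challenge with vehicle and 100% = vehicle alone without agonist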
# * marks the source's active call; other numbers are inactive results; · = not tested or not shown.
SMILES,OX1R antag-1,CHO parental Ca,OXTR ag,OX1R antag-2,OXTR potentiator,V1aR counter,OX1R Ca confirm,CHO Ca triplic,OX1R HTRF confirm,CHO-K1 HTRF cnt
Cc1ccc(SCc2c(C(=O)N/N=C/c3ccc4c(c3)OCO4)nnn2-c2nonc2N)cc1,60*,-14,2,34,-6,3,12,14,82*,7
COCCCNC(=O)/C(C#N)=C/c1c(N2CCN(c3ccccc3)CC2)nc2ccccn2c1=O,27,-14,-1,-30,-4,4,·,·,·,·
N#Cc1ccccc1NC(=O)CSC1=Nc2ccccc2C2CC=NN12 (stereo not given),85*,-3,-1,40,-9,-1,22,-9,48,0
O=C(Nc1cccc(-c2nc3ccccc3[nH]2)c1)c1ccco1,73*,-15,-1,24,-7,0,10,-5,50,8
O=C(Nc1ccccc1)[C@@H]1CCCN1S(=O)(=O)c1ccc(Cl)cc1,62*,-15,-1,45*,-1,0,39*,-12,78*,8
COc1ccc(/C=N/NC(=O)c2ccc3ccccc3c2)cc1OS(=O)(=O)c1ccc(NC(C)=O)cc1,63*,18,3,60*,-8,2,41*,13,53,-1
COc1ccccc1-c1c(C)nn2c(N3CCN(c4ccccc4OC)CC3)cc(C)nc12,6,-9,1,-16,2,1,·,·,·,·
O=C1NCC(c2ccccc2)C1C(=O)N/N=C\c1ccc(-c2cccc(Cl)c2Cl)o1 (stereo not given),101*,-6,2,87*,-24,0,69*,2,87*,0
Cc1nc2ccc(NC(=O)c3ccc(Cl)c(NC(=O)c4cccs4)c3)cc2s1,81*,-12,-2,-16,-5,0,·,·,38,8
O=C1NC(Cc2ccc(O)cc2)c2nc3ccc(Br)cc3c(=O)n2-c2ccc(Cl)cc21 (stereo not given),10,-11,2,-2,-4,1,·,·,·,·
CCOc1cccc(CN(C)CC2CCCN(CCc3ccc(Cl)cc3)C2)c1O (stereo not given),5,-14,1,-38,-1,1,·,·,·,·
COc1cccc(/C=C/C(=O)OCC(=O)NCCCc2ccccc2)c1OC,3,-7,-2,-10,3,1,·,·,·,·
Cc1cc(C)nc(NC(=O)CSc2nc3ccccc3s2)n1,98*,-11,0,43*,-2,-1,42*,-8,82*,-1
CCCC(=O)Nc1ccc(-c2nc3cc(C)c(C)cc3o2)cc1,13,0,1,45,-4,1,6,9,·,·
O=C(O)C(Cc1ccccc1)N1C(=O)/C(=C/c2ccccc2)SC1=S (stereo not given),14,-2,-1,-4,-4,0,·,·,·,·
CN(C)c1ccc(NC(=S)c2ccc3ccccc3n2)cc1,93*,0,-1,58*,2,-1,29,14,85*,9
O=C(C1CCCN(S(=O)(=O)c2cccc3nsnc23)C1)N1CCc2ccccc21 (stereo not given),103*,5,6,27,-17,5,-7,-13,25,10
C=CCn1c(SCC(=O)Nc2ccc3c(c2)OCO3)nnc1-c1ccccc1,47,-14,0,-22,-4,1,·,·,·,·
Cc1cccc(CNC(=O)CC2C(=O)NCCN2C2CCCC2)c1 (stereo not given),31,-11,-1,-25,-4,-1,·,·,·,·
COc1cc(/C=C2\SC(=S)N(CCCCC(=O)O)C2=O)ccc1OS(=O)(=O)c1ccc(C)cc1,22,21,0,-4,-10,2,·,·,·,·
CCc1sc(C(=O)Nc2ccc3nc(C)sc3c2)cc1C,81*,-23,-2,65*,-7,0,53*,-21,90*,16
